Values after ≈ are worked out from the molar mass of the structure shown.
Tests used:
Escherichia coli [1] = test: Tested in vitro against Escherichia coli Vogel. by gradient-plate test; assay type: functional
In short: (§1)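 Antibacterial testing in vitro by gradient-plate test. Read-out was the minimum inhibitory concentration, with values exceeding 25 reported as >25.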

Plasmodium berghei [2] = test: Antimalarial activity as change in MST for drug-sensitive Plasmodium berghei infected mice (Mus musculus) at 40 mg/kg subcutaneous dose over 72hr; assay type: functional
Plasmodium berghei [3] = test: Antimalarial activity as change in MST for drug-sensitive Plasmodium berghei infected mice (Mus musculus) at 80mg/kg subcutaneous dose over 72h; assay type: functional
Plasmodium berghei [4] = test: Antimalarial activity as change in MST against drug-sensitive Plasmodium berghei infected mice (Mus musculus) at 20 mg/kg subcutaneous dose after 72h; assay type: functional
Plasmodium berghei [5] = test: Antimalarial activity as change in MST against drug-sensitive Plasmodium berghei infected mice (Mus musculus) at 320 mg/kg subcutaneous dose after 72 hr; assay type: functional
Plasmodium berghei [6] = test: Antimalarial activity as change in MST against drug-sensitive Plasmodium berghei infected mice (Mus musculus) at 160 mg/kg subcutaneous dose after 72h; assay type: functional
Plasmodium berghei [7] = test: Antimalarial activity as survivor numbers at day 60 for drug-sensitive Plasmodium berghei infected mice (Mus musculus) at 640 mg/kg subcutaneous dose over 72 hr; assay type: functional
In short: (§2)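 Mice infected with drug-sensitive P. berghei got one subcutaneous dose in sesame or peanut oil 72 h postinfection. Read-out is the number of mice alive at 60 days postinfection, termed "cured", without subinoculation to confirm parasitological cure. Groups of five per dose, or 10 where indicated.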

Shigella sonnei = test: In vitro antibacterial activity against Shigella sonnei C-10.; assay type: functional; in short: as §1
Staphylococcus aureus [8] = test: In vitro antibacterial activity against […] U.C-76.; assay type: functional; in short: as §1
Enterococcus faecalis [9] = test: In vitro antibacterial activity against Streptococcus faecalis MGH-2.; assay type: functional; in short: as §1
Staphylococcus aureus [10] = test: In vitro antibacterial activity against […] S 18713.; assay type: functional; in short: as §1
[11] = test system: Mycobacterium tuberculosis; test: In vitro antibacterial activity against Mycobacterium tuberculosis H37Rv.; assay type: functional
In short: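 Mycobacterium tuberculosis tested in vitro by gradient-plate test; minimum inhibitory concentration reported.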

Pseudomonas aeruginosa [12] = test: In vitro against Pseudomonas aeruginosa 28. by gradient-plate test; assay type: functional; in short: as §1
Escherichia coli [13] = test: Compound was tested in vitro against Escherichia coli Vogel. by gradient-plate test.; assay type: functional; in short: as §1
Plasmodium berghei [14] = test: Antimalarial activity as change in MST for drug-sensitive Plasmodium berghei infected mice (Mus musculus) at 40 mg/kg subcutaneous dose over 72 hr; assay type: functional
Plasmodium berghei [15] = test: Antimalarial activity as change in MST for drug-sensitive Plasmodium berghei infected mice (Mus musculus) at 640 mg/kg subcutaneous dose over 72 hr; assay type: functional
Plasmodium berghei [16] = test: Antimalarial activity as change in MST for drug-sensitive Plasmodium berghei infected mice (Mus musculus) at 80 mg/kg subcutaneous dose over 72 hr; assay type: functional
Plasmodium berghei [17] = test: Antimalarial activity as change in MST against drug-sensitive Plasmodium berghei infected mice (Mus musculus) at 160 mg/kg subcutaneous dose after 72 hr; assay type: functional
Pseudomonas aeruginosa [18] = test: Compound was tested in vitro against Pseudomonas aeruginosa 28. by gradient-plate test.; assay type: functional; in short: as §1
Plasmodium berghei [19] = test: Antimalarial activity as toxic deaths 2-5 days post infection for drug-sensitive Plasmodium berghei infected mice (Mus musculus) at 640 mg/kg subcutaneous dose over 72 hr; assay type: functional
In short: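 P. berghei (drug-sensitive) infected mice dosed once subcutaneously 72 h postinfection, compound in sesame or peanut oil. Read-out is the count of deaths on days 2–5 after infection, attributed to drug toxicity. Five animals per dose level, or 10 where indicated.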

Plasmodium berghei [20] = test: Antimalarial activity as change in MST for drug-sensitive Plasmodium berghei infected mice (Mus musculus) after 72 hrs at 320 mg/kg subcutaneous dose; assay type: functional
Plasmodium berghei [21] = test: In vivo antimalarial activity against drug-sensitive Plasmodium berghei in mice (Mus musculus) after 320 mg/kg subcutaneous dose for 72 hrs as survivors 60 days post infection
Plasmodium berghei [22] = test: Antimalarial activity as survivor number at day 60 for drug-sensitive Plasmodium berghei infected mice (Mus musculus) at 640 mg/kg subcutaneous dose over 72 hr; assay type: functional; in short: as §2
Enterococcus faecalis [23] = test: Compound was tested in vitro against Streptococcus faecalis MGH-2. by gradient-plate test.; assay type: functional; in short: as §1
Staphylococcus aureus [24] = test: Compound was tested in vitro against […] S 18713 by gradient-plate test.; assay type: functional; in short: as §1
Staphylococcus aureus [25] = test: Compound was tested in vitro against […] U.C-76. by gradient-plate test.; assay type: functional; in short: as §1

| Structure (SMILES) | MIC (Escherichia coli [1]) [µg/mL] | Delta MST (Plasmodium berghei [2]) [days] | Delta MST (Plasmodium berghei [3]) [days] | Delta MST (Plasmodium berghei [4]) [days] | Delta MST (Plasmodium berghei [5]) [days] | Delta MST (Plasmodium berghei [6]) [days] | MIC (Shigella sonnei) [µg/mL] | MIC (Staphylococcus aureus [8]) [µg/mL] | MIC (Enterococcus faecalis [9]) [µg/mL] | MIC (Staphylococcus aureus [10]) [µg/mL] | MIC [11] [µg/mL] | MIC (Pseudomonas aeruginosa [12]) [µg/mL] | Delta MST (Plasmodium berghei [15]) [days] | also measured |
| --- | --- | --- | --- | --- | --- | --- | --- | --- | --- | --- | --- | --- | --- | --- |
| CCOC(=O)N1CCN(S(=O)(=O)c2ccc3nc(N)nc(N)c3c2)CC1 | > 25 | 0.2 | 0.5 | 0.1 | 4.7 | 4.1 | > 25 | 2 (≈ 5.26 µM) | 2 (≈ 5.26 µM) | > 25 | > 25 | > 25 |  | survivors at day 60 (Plasmodium berghei [7]): 4 |
| Nc1nc(N)c2cc(S(=O)(=O)N3CCCCC3)ccc2n1 |  |  | 4.7 | 1.1 | 12.9 | 10.2 | 0.5 (≈ 1.63 µM) | < 0.25 | < 0.25 | < 0.25 | 10 (≈ 32.5 µM) | > 25 |  | MIC (Escherichia coli [13]): < 0.25 µg/mL; Delta MST (Plasmodium berghei [14]): 4.4 days; survivors at day 60 (Plasmodium berghei [7]): 5 |
| Nc1nc(N)c2cc(S(=O)(=O)N3CCCCC3Cc3ccccc3)ccc2n1 (stereo not drawn) | > 25 | 0.3 |  |  |  | 0.3 | > 25 | 2 (≈ 5.03 µM) | < 0.25 | > 25 | > 25 | > 25 | 0.5 |  |
| Nc1nc(N)c2cc(S(=O)(=O)Nc3ccc4ccccc4c3)ccc2n1 | > 25 |  |  | 0.3 | 1.5 | 1.1 | > 25 | > 25 | 5 (≈ 13.7 µM) | > 25 |  | > 25 | 5.3 | Delta MST (Plasmodium berghei [14]): 0.3 days; Delta MST (Plasmodium berghei [16]): 0.5 days |
| Nc1nc(N)c2cc(S(=O)(=O)Nc3cccc(Br)c3)ccc2n1 | > 25 | 0.3 | 0.5 | 0.3 | 1.7 | 0.5 | > 25 | > 25 | > 25 | > 25 | > 25 | > 25 | 4.1 |  |
| CCCN(CCC)S(=O)(=O)c1ccc2nc(N)nc(N)c2c1 |  | 0.3 |  |  |  |  |  |  |  |  |  |  | 1.3 | Delta MST (Plasmodium berghei [17]): 0.4 days |
| Nc1nc(N)c2cc(S(=O)(=O)N(CCO)CCO)ccc2n1 |  |  | 0.5 | 0.3 | 4.1 | 1.3 |  |  |  |  |  |  | 8.1 | Delta MST (Plasmodium berghei [14]): 0.3 days |
| Nc1nc(N)c2cc(S(=O)(=O)N3CCC(N4CCCCC4)CC3)ccc2n1 | > 25 | 0.3 | 0.5 |  | 2.1 | 0.7 | > 25 | > 25 | > 25 | > 25 | > 25 | > 25 | 3.9 |  |
| CN(c1cccc(Cl)c1)S(=O)(=O)c1ccc2nc(N)nc(N)c2c1 | > 25 | 0.3 | 0.5 | 0.3 | 6.9 | 4.5 | > 25 | > 25 | > 25 | > 25 | > 25 |  | 11.9 | MIC (Pseudomonas aeruginosa [18]): > 25 µg/mL |
| CN(c1ccccc1)S(=O)(=O)c1ccc2nc(N)nc(N)c2c1 | > 25 |  | 3.1 | 0.5 | 11.5 | 8.3 | > 25 | > 25 | > 25 | > 25 | > 25 | > 25 | 13.9 | Delta MST (Plasmodium berghei [14]): 0.5 days |
| CCN(CC)S(=O)(=O)c1ccc2nc(N)nc(N)c2c1Cl | > 25 | 2.3 | 4.3 |  | 18.9 |  | > 25 | 10 (≈ 30.3 µM) | < 0.25 | > 25 | > 25 | > 25 |  | toxic deaths (Plasmodium berghei [19]): 5; Delta MST (Plasmodium berghei [17]): 14.9 days |
| Nc1nc(N)c2cc(S(=O)(=O)N3CCSCC3)ccc2n1 | 2 (≈ 6.15 µM) | 2.5 | 3.5 | 1.7 |  | 8.3 | 2 (≈ 6.15 µM) | < 0.25 | < 0.25 | < 0.25 | > 25 | > 25 | 12.6 | Delta MST (Plasmodium berghei [20]): 9.6 days |
| Nc1nc(N)c2cc(S(=O)(=O)N3CCCC3)ccc2n1 | 10 (≈ 34.1 µM) | 5 | 6.9 | 0.5 |  | 8.7 | > 25 | < 0.25 | < 0.25 | 2 (≈ 6.82 µM) | 10 (≈ 34.1 µM) |  |  | MIC (Pseudomonas aeruginosa [18]): > 25 µg/mL; survivors at day 60 (Plasmodium berghei [7]): 10; survivors at day 60 (Plasmodium berghei [21]): 5 |
| CN(C)S(=O)(=O)c1ccc2nc(N)nc(N)c2c1Cl |  | 10.3 | 12.2 | 7.5 |  | 17 | 5 (≈ 16.6 µM) | 15 (≈ 49.7 µM) | < 0.25 | > 25 | > 25 | > 25 |  | MIC (Escherichia coli [13]): 5 µg/mL (≈ 16.6 µM); Delta MST (Plasmodium berghei [20]): 23.9 days; survivors at day 60 (Plasmodium berghei [22]): 1 |
| Nc1nc(N)c2cc(S(=O)(=O)Nc3ccc(Cl)c(Cl)c3)ccc2n1 | > 25 | 3.1 | 8.1 | 0.3 | 9.9 | 10.1 | > 25 | 2.5 (≈ 6.51 µM) |  | > 25 | > 25 | > 25 |  | survivors at day 60 (Plasmodium berghei [7]): 5; MIC (Enterococcus faecalis [23]): > 25 µg/mL |
| Nc1nc(N)c2cc(S(=O)(=O)Nc3ccc(Cl)cc3)ccc2n1 |  | 0.7 | 4.9 | 0.5 | 14.7 | 9.3 |  |  |  |  |  |  | 13.9 |  |
| CN(Cc1ccc(Cl)c(Cl)c1)S(=O)(=O)c1ccc2nc(N)nc(N)c2c1 | > 25 |  | 0.5 | 0.3 | 4.1 | 0.5 | > 25 | > 25 | > 25 | > 25 | > 25 | > 25 | 9.5 | Delta MST (Plasmodium berghei [14]): 0.3 days |
| CN1CCN(S(=O)(=O)c2ccc3nc(N)nc(N)c3c2)CC1 | > 25 | 1 | 1.5 | 0.3 |  | 4.4 | > 25 |  | 2 (≈ 6.2 µM) |  | > 25 |  | 11.8 | Delta MST (Plasmodium berghei [20]): 8.9 days; MIC (Pseudomonas aeruginosa [18]): > 25 µg/mL; MIC (Staphylococcus aureus [24]): > 25 µg/mL; MIC (Staphylococcus aureus [25]): 2 µg/mL (≈ 6.2 µM) |
| CCN(CC)CCN(C)S(=O)(=O)c1ccc2nc(N)nc(N)c2c1 |  | 0.1 |  |  |  | 0.3 | > 25 | > 25 | 20 (≈ 56.7 µM) | > 25 | > 25 | > 25 | 0.3 | MIC (Escherichia coli [13]): > 25 µg/mL |
| CC(C)N(C)S(=O)(=O)c1ccc2nc(N)nc(N)c2c1 |  | 0.7 |  | 0.5 | 6.9 | 7.3 |  |  |  |  |  |  |  | Delta MST (Plasmodium berghei [16]): 4 days |
| Cc1c(S(=O)(=O)N(C)C)ccc2nc(N)nc(N)c12 | < 0.25 |  |  |  |  |  | 1.5 (≈ 5.33 µM) | 2 (≈ 7.11 µM) | < 0.25 | 2.5 (≈ 8.89 µM) | > 25 | > 25 |  | Delta MST (Plasmodium berghei [14]): 1.1 days; toxic deaths (Plasmodium berghei [19]): 5 |

— ChEMBL document CHEMBL1122803, “Folate antagonists. 22. Antimalarial and antibacterial effects of 2,4-diamino-6-quinazolinesulfonamides” (1984)
